ChEMBL document CHEMBL4033664, “Synthesis of benzoxazole derivatives as interleukin-6 antagonists” (Bioorg Med Chem, 2017)
Active and inactive are the calls of the source. The rule behind the calls is not given here.

Columns and labels:
[1] = target: Interleukin-6 (Homo sapiens) (UniProt P05231); experiment: Inhibition of IL-6 signaling pathway in human HepG2 cells transfected with p-STAT3-Luc assessed as reduction in IL-6 induced STAT3 phosphorylation at 20 ug/ml preincubated for 1 hr followed by IL-6 induction measured after 10 mins by immunoblot analysis; format: cell-based
Chain of Interleukin-6 (Homo sapiens) (P05231 whole entry): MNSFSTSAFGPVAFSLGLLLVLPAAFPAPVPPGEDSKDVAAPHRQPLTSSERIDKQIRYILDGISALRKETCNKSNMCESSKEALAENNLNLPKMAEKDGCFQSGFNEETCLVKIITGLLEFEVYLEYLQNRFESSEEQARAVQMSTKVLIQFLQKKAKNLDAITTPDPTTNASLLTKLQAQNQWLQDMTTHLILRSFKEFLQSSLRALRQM
How it was run: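 HepG2 cells were grown in MEM to 80% confluence and serum-starved for 6 h. They were treated with compound for 1 h, then with IL-6 (20 ng/ml) for 10 min. Lysates were run on SDS-PAGE and immunoblotted with anti-phospho-STAT3. Scanned band intensity was expressed relative to the IL-6-only band, set at 100%.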

[2] = Cytotoxicity against human HepG2 cells assessed as cell viability at 10 ug/ml after 48 hrs by MTT assay; format: cell-based; settings: read-out: Activity
How it was run: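 HepG2 cells in MEM with 10% FBS were exposed to compound at 1, 3, 10, 30 or 100 µg/ml for 48 h, then given MTT for 3 h. Formazan was dissolved in DMSO and OD read at 570 nm. Triplicates from three independent experiments, mean ± SE.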

TH2 cell [3] = experiment: Antiinflammatory activity in C57BL6 mouse CD4-positive T-effector TH2 cells assessed as suppression of IL-5 levels at 10 uM preincubated for 3 to 4 days followed by anti-CD3 stimulation for 24 hrs by ELISA; format: functional, cell-based
Th17 = experiment: Antiinflammatory activity in C57BL6 mouse CD4-positive T-effector Th17 cells assessed as suppression of IL-17 levels at 10 uM preincubated for 3 to 4 days followed by anti-CD3 stimulation for 24 hrs by ELISA; format: functional, cell-based
TH2 cell [4] = experiment: Antiinflammatory activity in C57BL6 mouse CD4-positive T-effector TH2 cells assessed as suppression of IL-13 levels at 10 uM preincubated for 3 to 4 days followed by anti-CD3 stimulation for 24 hrs by ELISA; format: functional, cell-based
Th1 [5] = experiment: Antiinflammatory activity in C57BL6 mouse CD4-positive T-effector Th1 cells assessed as suppression of anti-CD3/IL-12-induced IL-2 levels at 10 uM preincubated for 3 to 4 days followed by anti-CD3 stimulation for 24 hrs by ELISA; format: functional, cell-based
How it was run: (§1)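 CD4+ T cells were isolated from C57BL6 mouse lymph node and spleen and primed with anti-CD3 (2 µg/ml) plus anti-CD28 (1 µg/ml) for 24 h. Compound (10 µM) was added with IL-12 (10 ng/ml) and anti-IL-4 (5 µg/ml), renewed every other day for 3-4 days, then cells were restimulated with anti-CD3 (1 µg/ml) for 24 h. Supernatant cytokine was measured by sandwich ELISA with peroxidase-streptavidin and OD read-out.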

TH2 cell [6] = experiment: Antiinflammatory activity in C57BL6 mouse CD4-positive T-effector TH2 cells assessed as suppression of IL-4 levels at 10 uM preincubated for 3 to 4 days followed by anti-CD3 stimulation for 24 hrs by ELISA; format: functional, cell-based
How it was run: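 Mouse C57BL6 lymph node and spleen CD4+ T cells were primed for 24 h with anti-CD3 (2 µg/ml) and anti-CD28 (1 µg/ml). Th2 polarization used IL-4 (10 ng/ml) and anti-IFN-γ (1 µg/ml) with compound at 10 µM, refreshed every other day for 3-4 days. Cells were restimulated with anti-CD3 (1 µg/ml) for 24 h, and supernatant IL-4 was measured by biotin/streptavidin-peroxidase sandwich ELISA.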

Th1 [7] = experiment: Antiinflammatory activity in C57BL6 mouse CD4-positive T-effector Th1 cells assessed as suppression of anti-CD3/IL-12-induced IFNgamma levels at 10 uM preincubated for 3 to 4 days followed by anti-CD3 stimulation for 24 hrs by ELISA; format: functional, cell-based; how it was run: as §1
[8] = Proinflammatory activity in C57BL6 mouse CD4-positive T-effector Th1 cells assessed as increase in anti-CD3/IL-12-induced IFNgamma levels at 10 uM preincubated for 3 to 4 days followed by anti-CD3 stimulation for 24 hrs by ELISA; format: ADME, cell-based; settings: th1, 24 h; how it was run: as §1
[9] = Proinflammatory activity in C57BL6 mouse CD4-positive T-effector Th1 cells assessed as increase in anti-CD3/IL-12-induced IL-2 levels at 10 uM preincubated for 3 to 4 days followed by anti-CD3 stimulation for 24 hrs by ELISA; format: ADME, cell-based; settings: th1, 24 h; how it was run: as §1

Row | Compound | inhibition [1] | viability at 48 h, 10 ug/ml [2] | further results
1 | CCOc1ccccc1C(=O)Nc1ccc2oc(Nc3ccc(CC)cc3)nc2c1 | 58% | – | –
2 | CCc1ccc(Nc2nc3cc(NC(=O)c4ccc(C(C)(C)C)cc4)ccc3o2)cc1 | 86.5% | 59.8% | –
3 | CCc1ccc(Nc2nc3cc(NC(=O)c4cc(OC)c(OC)c(OC)c4)ccc3o2)cc1 | 83.7% | 16.4% | –
4 | CCc1ccc(Nc2nc3cc(NC(=O)c4ccc(CC)cc4)ccc3o2)cc1 | 63.3% | – | –
5 | CCc1ccc(Nc2nc3cc(NC(=O)c4cccc(CCl)c4)ccc3o2)cc1 | 91.7% | 41.1% | –
6 | CCc1ccc(Nc2nc3cc(NC(=O)c4cc([N+](=O)[O-])ccc4Cl)ccc3o2)cc1 | 65.6% | – | –
7 | CCc1ccc(Nc2nc3cc(NC(=O)Cc4ccccc4)ccc3o2)cc1 | 61.7% | – | –
8 | CCc1ccc(Nc2nc3cc(NC(=O)c4cc(F)cc(C(F)(F)F)c4)ccc3o2)cc1 | 50.2% | – | –
9 | CCc1ccc(Nc2nc3cc(NC(=O)c4ccccc4Nc4cccc(C(F)(F)F)c4)ccc3o2)cc1 | 84.6% | 38.2% | –
10 | CCc1ccc(Nc2nc3cc(N)ccc3o2)cc1 | 97.5% | 70.8% | Activity (TH2 cell [3]): Active; Activity (Th17): Active; Activity (TH2 cell [4]): Active; Activity (Th1 [5]): Active; Activity (TH2 cell [6]): Active; Activity (Th1 [7]): Active
11 | CCCCCCCc1ccc(C(=O)Nc2ccc3oc(Nc4ccc(CC)cc4)nc3c2)cc1 | 57.2% | – | –
12 | CCc1ccc(Nc2nc3cc(NC(=O)c4ccc(Cl)cc4)ccc3o2)cc1 | 12.1% | – | Activity (TH2 cell [3]): inactive; Activity (Th17): inactive; Activity (TH2 cell [4]): inactive; Activity [8]: Toxic; Activity (TH2 cell [6]): inactive; Activity [9]: Toxic
13 | CCc1ccc(Nc2nc3cc(NC(=O)c4ccccc4)ccc3o2)cc1 | 93.1% | 65.6% | –
14 | CCc1ccc(Nc2nc3cc(NC(=O)c4ccc(Cl)c(Cl)c4)ccc3o2)cc1 | 69.3% | – | –
15 | CCc1ccc(Nc2nc3cc(NC(=O)c4ccc([N+](=O)[O-])cc4Cl)ccc3o2)cc1 | 20% | – | –
16 | CCc1ccc(Nc2nc3cc(NC(=O)c4ccc(OC)c(OC)c4)ccc3o2)cc1 | 26.2% | – | –
